Sampled rows, rich in hits. Any-hit rate of the full collection: about 0.63%.
DSG3 Ab inh: inhibitors of pemphigus antibody binding to DSG3, primary screen, biochemical, bead-based, flow cytometry, scFv-GFP; binding (percent of control), % at 10 µM; 310,000 compounds, 0.48% hits; DSG3-coupled beads, scFv-anti-DSG3-GFP binding; active compounds read low;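 active = binding more than 3 SD below its plate's average and above zero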;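 note: hits lower antibody fragment binding to DSG3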
MT1-MMP act inh: blockers of MT1-MMP proenzyme processing, primary screen, HT1080 RFP-PRO-GFP cells, GFP/RFP fluorescence; 360,000 compounds, 0.061% hits; GFP/RFP ratio change, % at 20 µM; GFP/RFP ratio fluorescence, overnight; percent of plate control window, DMSO zero;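 active = GFP/RFP ratio change of at least 30% with cell ATP level not reduced by more than half and red fluorescence within 50% of control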
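Compound: 20 µM single dose, 1% DMSO / System: HT1080 RFP-PRO-GFP cells / Controls: DMSO and RFP-L50D-GFP cell wells / Read-out basis: GFP/RFP fluorescence ratio / Schedule: overnight compound exposure at 37 °C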
STK33 inh: inhibitors of purified STK33 kinase, primary screen, biochemical, ADP-Glo luminescence, homogeneous, cell-free. Serine/threonine-protein kinase 33 (Homo sapiens), Q9BYT3. MBP phosphorylation. inhibition, % at 10 µM. 320,000 compounds, 0.073% hits. AID 2661, 2010;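 active = inhibition at or above 25%, using the most active replicate where run in duplicate; inactive = inhibition below 25%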
GSK3B inh: human GSK3beta kinase inhibitors, primary screen, biochemical, cell-free homogeneous, HTS; Glycogen synthase kinase-3 beta (Homo sapiens), P49841; GST-GSK3beta kinase, ADP-Glo luminescence, 60 min; active compounds read low; activity score (negative = inhibition), % at 10 µM; 300,000 compounds, 0.038% hits; AID 2097, 2009;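 active = more than half of replicate wells score below -50%, meaning over 50% inhibition versus plate controls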;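 note: 0% = median DMSO wells and -100% = median GW8510 positive control wells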
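Test system: GST-fused GSK3beta enzyme, cell-free | Quantity: 1.6 ng GST-GSK3beta enzyme per well | Reagent: 25 µM ATP with peptide substrate | Schedule: 60 min enzyme reaction, room temperature | Signal: Luminescent ADP-Glo measurement of ADP formed | Read-out basis: Score relative to plate controls | Control set: DMSO and 20 µM GW8510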
GSK3A inh: blockers of GSK3A enzyme activity – biochemical, luminescence, cell-free homogeneous, HTS, primary screen | GSK-3 alpha kinase, ADP-Glo luminescence, 60 min | inhibition, % at 10 µM | 320,000 compounds, 0.1% hits | AID 2650, 2010;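 active = more than half of replicates show inhibition above 20%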;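 note: GST-tagged GSK-3 alpha with peptide substrate and 25 µM ATP; 0% = DMSO neutral wells and 100% = GW8510 positive control wells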
Target sequence (P49840 whole entry, looked up): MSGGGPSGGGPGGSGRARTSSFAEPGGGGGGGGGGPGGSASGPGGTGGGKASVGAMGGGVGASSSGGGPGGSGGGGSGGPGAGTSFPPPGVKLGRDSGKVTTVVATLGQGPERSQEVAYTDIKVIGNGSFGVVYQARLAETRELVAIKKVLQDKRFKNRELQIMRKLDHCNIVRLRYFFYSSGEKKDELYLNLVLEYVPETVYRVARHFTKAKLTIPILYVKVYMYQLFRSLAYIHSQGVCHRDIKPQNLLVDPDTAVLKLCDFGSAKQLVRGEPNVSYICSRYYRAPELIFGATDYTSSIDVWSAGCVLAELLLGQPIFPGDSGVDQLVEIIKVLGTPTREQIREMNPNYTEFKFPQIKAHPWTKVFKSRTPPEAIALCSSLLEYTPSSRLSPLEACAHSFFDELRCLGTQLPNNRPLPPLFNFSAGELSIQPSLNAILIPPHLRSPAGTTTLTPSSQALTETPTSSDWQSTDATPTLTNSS
* marks the source's active call; other numbers are inactive results; x = not tested or not shown; ! = not active in a repeat.

SMILES	DSG3 Ab inh	MT1-MMP act inh	STK33 inh	GSK3B inh	GSK3A inh
CCCCCCCCCCCCCCCCn1cc[n+](C)c1	116	-34	27*!	-18	24
O=c1c2ccccc2sn1-c1cc(S(=O)(=O)N2CCOCC2)ccc1N1CCOCC1	26*	-2	-4	2	0
CCC(O)CNc1nc(SC)nc2sc3c(c12)CCN(C)C3 (stereo unspecified)	107	-14	9	0	88*
CC1(C(=O)NS(=O)(=O)c2cccc(OC(F)F)c2)CCN1C(=O)c1cccc(F)c1 (stereo unspecified)	x	9	x	x	x
CCCN(C(=O)c1cccs1)c1nnc(-c2ccncc2)s1	78*	0	0	-6	0
COc1ccc(Nc2nc(-c3ccccc3O)nc3ccccc23)cc1	104	-8	4	-4	-3
COc1ccccc1C(=O)N/N=C(\C)c1ccc(NC(=O)Cc2ccccc2)cc1	101	-1	0	2	1
C/C=C\C=C/C(=O)Nc1cccc(C2=NOC3(C2)C[C@@H](C(N)=O)N(C(=O)C2(C)CC2)C3)c1 (stereo partly specified)	91*	-4	0	-1	-2
CC(C)C[C@@H](COCc1cccc(Cl)c1)N1CCN(C(=O)c2ccc(C(F)(F)F)cc2)CCC1=O	x	-4	x	x	x
COc1ccc(Nc2nc(N3CCCC3)c3ccccc3n2)cc1	84	4	3	-4	2
COc1ccc(/C=C/C(=O)c2cc3cccc(OC)c3oc2=O)cc1	100*	1	3	-2	2
O=C(CC1SC(=O)N(c2ccccc2)C1=O)Nc1ccc(Br)cc1 (stereo unspecified)	106	4	-1	-2	-1
COc1ccc(-c2nnc(SCC(=O)Nc3ccc(C(=O)O)cc3)n2-c2ccc(Cl)cc2)cc1	108	-7	-2	3	-5
CC1=C(C(=O)OC(C)C)C(c2c[nH]c3ccccc23)n2ncnc2N1 (stereo unspecified)	104	13	1	0	93*
O=C(NC1CCCCC1)C1c2ccccc2OCC(=O)N1Cc1ccc2c(c1)OCO2 (stereo unspecified)	x	5	x	x	x
CC(C)CN(CC(C)C)c1nn[nH]n1	86*	0	x	x	x
CCCn1c2ccc(/C(C)=N\O)cc2c2cc(/C(C)=N/O)ccc21	100	11	44*	-2	1
COc1cc(/C=C2\SC(N)=NC2=O)ccc1O	115	-30	26*	6	6
CCCCNc1nc(N)nc(-c2cc(Cl)ccc2O)n1	102	x	2	1	6
COc1ccc(Cn2c(/C=C/c3ccccc3)nc3ccccc32)cc1	103	-7	1	-4	0
C[C@H]1[C@H](C)CC[C@]2(C(=O)O)CC[C@]3(C)C(=CC[C@@H]4[C@@]5(C)C[C@@H](O)[C@H](O)C(C)(C)[C@@H]5CC[C@]43C)[C@H]12	85*	0	1	3	6
Cc1cc(O)ccc1NS(=O)(=O)c1ccc2c3c(cccc13)C(=O)N2	99	0	41*	-5	14
Cc1cc(C(=O)N2CCN(S(C)(=O)=O)CC2)sc1-c1ccccc1	86*	15	-1	0	0
NC(=O)c1ccsc1NC(=O)COC(=O)c1cnccn1	80*	8	0	x	11
CCN(c1ccccc1)S(=O)(=O)c1ccc(Cl)c(NC(=O)CSc2ncn[nH]2)c1	x	-2	0	1	-2
SMILES	DSG3 Ab inh	MT1-MMP act inh	STK33 inh	GSK3B inh	GSK3A inh
CCC(C)NC(=O)Cn1c(COc2ccc(Cl)cc2Cl)nc2ccccc21 (stereo unspecified)	-1.1*	2	-1	1	-6
O=C1NC(=S)SC1=Cc1ccccn1	x	0	x	x	x
COc1ccc(N2CC(C(=O)Nc3nnc(SCC(=O)N4CCCC4)s3)CC2=O)cc1 (stereo unspecified)	107	-3	0	-3	-1
O=C(NCc1ccccc1)C(C1CC1)n1c(CSCCOc2ccccc2)nc2ccccc21 (stereo unspecified)	x	-1	x	x	x
Cc1cc2ccccc2n1CCNC(=O)c1cccs1	61*	48	0	1	-2
CC(C)c1ccc(N(CC(=O)NC2CCCCC2)C(=O)CCC(=O)Nc2ccccn2)cc1	62*	-2	-1	3	2
CCCCCCCCN1C(=O)[C@H](CC(=O)N2CCN(C(=O)C3CC3)CC2)C[C@@]2(C(=O)OC)CC(C)(C)CC=C12	x	-4	x	x	x
CC(=O)NS(=O)(=O)c1ccc(N)cc1	25*!	2	-2	1	-3
O=C(Oc1ccc(OC(=O)N2CCCCC2)cc1)c1ccccc1	68*	0	-1	1	-1
CC(C)Oc1ccc(C2CC(=O)N(c3ccc(N(C)C)cc3)C2=O)cc1 (stereo unspecified)	77*	-3	0	1	0
CCCc1cc(=O)oc2cc(OCC(=O)NCc3cccs3)ccc12	46*	x	-2	3	2
Cc1cc(C(=O)N2CCN(c3ncccn3)CC2)sc1-c1ccccc1	97	0	-1	2	4
NNc1nccc(Nc2ccccc2C(=O)O)n1	103	-7	20	-60*	69*
O=C(CSc1nnc(SCc2ccccc2)s1)N/N=C/c1ccc(C(=O)O)cc1	104	0	-1	-16	53*
O=C(O)c1cccc(-n2cccc2/C=C2/NC(=O)N(c3cccc(Cl)c3)C2=O)c1	89	-1	-2	-1	-2
O=C(NCc1cccc(C(F)(F)F)c1)C1C(=O)Nc2ccccc2C(=O)N1C1CCCC1 (stereo unspecified)	x	2	x	x	x
COCCCn1c(=O)c2ccccc2n(Cc2ccccc2)c1=O	100*	-4	0	1	-2
COCCCNC(=O)CCn1c(=O)c2ccccc2n(CC(=O)NCCC2=CCCCC2)c1=O	68*	-5	1	-4	4
COc1cc(/C=N/Nc2ccc(S(N)(=O)=O)cc2[N+](=O)[O-])cc(OC)c1O	83*	8	-1	-2	0
N#Cc1c2n(c3c(=S)nc[nH]c13)CCCCC2	96	0	3	-92*	102*
CC1(C(=O)Nc2cnc3ccccc3c2)CCN1Cc1cc2ccccc2o1 (stereo unspecified)	x	-7	x	x	x
COc1ccc(Nc2nc(NCCCN3CCOCC3)nc(N)c2[N+](=O)[O-])cc1	x	-9	2	-56*	85*

Bioassay records from PubChem BioAssay.
